The text below walks through data of publication PMC4493896 (Journal of Medicinal Chemistry, 2015).

By GI50 is commonly meant the concentration giving 50% growth inhibition.

Series [1] concerns CREB-mediated gene transcription. In words: CREB Renilla luciferase. Particulars: HEK 293T cells. In kind it is cell-based.
Series [2] has as its system A549, MCF-7, MDA-MB-231, MDA-MB-468 cells. In words: MTT assay, statements across the cancer cell line panel. In kind it is cell-based. Particulars: 72 h. Put shortly: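 Cells in DMEM with nonessential amino acids and 10% FBS (37 °C, 5% CO2) attached overnight, then took test compound at a range of concentrations up to 100 μM for 72 h. MTT (0.5 mg/mL in complete medium) was added for 3 h at 37 °C, formazan dissolved in DMSO, A570 read. Growth = 100×(At−A0)/(Ac−A0), with time-0 and medium-treated controls.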
In general terms: Formazan colour is commonly taken as a measure of viable cells.

The next series relates to cancer and normal cells. The following applies: same assay conditions; cited from earlier work.
The subject of a further series is Nurr1/NR4A2 mRNA. In words: qRT-PCR of endogenous CREB target gene in HEK 293T cells. In kind it is cell-based. The following applies: forskolin 10 μM. In general terms: Quantitative PCR measures a nucleic acid by following its amplification.

Consider `Cl.NCCCOc1cc2ccccc2cc1C(=O)NCCCOc1cc2ccccc2cc1C(=O)Nc1ccc(Cl)cc1` [Compound 3b, 3-(3-Aminopropoxy)-N-(3-((3-((4-chlorophenyl)carbamoyl)naphthalen-2-yl)oxy)propyl)-2-naphthamide Hydrochloride], for which the “decrease of CREB inhibition activity in comparison to 3a” value in series [1] is “about 2 fold”.
In the case of `Cl.O=C(NCCCOc1cc2ccccc2cc1C(=O)Nc1ccc(Cl)cc1O)c1cc2ccccc2cc1OCCCN1CCOCC1` [Compound 3e, N-(4-Chloro-2-hydroxyphenyl)-3-(3-(3-(3-morpholinopropoxy)-2-naphthamido)propoxy)-2-naphthamide Hydrochloride], the “growth inhibition activity in the other three cancer cell lines” value in series [2] (A549, MCF-7, MDA-MB-231, MTT) was “no activity”.
For the compound `O=C(NCCCOc1cc2ccccc2cc1C(=O)Nc1ccc(Cl)cc1O)c1cc2ccccc2cc1OCCCO` [Compound 3g, N-(4-Chloro-2-hydroxyphenyl)-3-(3-(3-(3-hydroxypropoxy)-2-naphthamido)propoxy)-2-naphthamide], in series [2] (read-out: GI50 values, range over all four cancer cell lines), the GI50 lay within 10.2 to 82.7 µM.
Take `COc1cccc2c1C(=O)c1c(O)c3c(c(O)c1C2=O)C[C@@](O)(C(=O)CO)C[C@@H]3O[C@H]1C[C@H](N)[C@H](O)[C@H](C)O1` [doxorubicin]: in the series on cancer and normal cells, the “differential toxicity between cancer and normal cells” value was “did not show differential toxicity”.
For `C=C[C@@]1(C)CC(=O)[C@]2(O)[C@@]3(C)[C@@H](O)CCC(C)(C)[C@@H]3[C@H](O)[C@H](OC(C)=O)[C@@]2(C)O1` [forskolin], the “stimulation of Nurr1/NR4A2 level” value in the series on Nurr1/NR4A2 mRNA is recorded as roughly 31 fold.
